Results published in paper PMC10868414 (Pharmaceutical Biology, 2024).

What was measured:
[1] = SDS at 1.0% w/w mixed in diet; ref Elder [1983]; cited from earlier work
[2] = Elimination of andrographolide in urine and feces; format: in vivo, beagle dogs
Method in brief: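 Male beagles (2.0–2.5 y, 10–15 kg; n = 4/group), fasted 10 h with water, caged singly; oral capsules equivalent to 3 mg/kg andrographolide, single dose and daily for 7 days. Urine centrifuged; feces mixed 50:50 w/v with methanol. Samples hydrolysed with β-glucuronidase solution (1,000 U/mL, pH 6.8, 37 °C, 30 min), methanol-precipitated with digoxin internal standard, LC-MS/MS (triple quadrupole); mean ± SD.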

[3] = poor water solubility and high permeability; ref Lee et al. [2019]; cited from earlier work
[4] = Lipinski's Rule of Five criterion; ref Lipinski et al. [2001]; cited from earlier work

dose excreted ([2]; beagle, dog, urine, po, 3 mg/kg) | Feces excretion of andrographolide ([2]; of the administered dose, after oral administration of A. paniculata formulations) | SMILES | Abnormalities in long-term study [1] | Biopharmaceutics Classification System (BCS) category [3] | logP value [4]
 |  | CCCCCCCCCCCCOS(=O)(=O)[O-].[Na+] [SDS, Sodium dodecyl sulfate] | did not result in any abnormalities |  | 
0.1 to 1% | less than 0.4% | C=C1CC[C@@H]2[C@](C)(CO)[C@H](O)CC[C@@]2(C)[C@@H]1C/C=C1/C(=O)OC[C@H]1O [andrographolide, Andrographolide] |  | BCS class II | lower than 5
